LANA-H2A inh: blocks KSHV LANA binding to histone H2A/H2B; Q9QR71; cell-free LANA-H2A/H2B peptide, fluorescence polarization; inhibition, % (no concentration beside the values); 320,000 tested, 0.6% active; in the data active means inhibition mostly above about 10%, no sharp cut-off; inactive means mostly below about 6.7%
Pemphigus Ab inh: human desmoglein-3 autoantibody binding inhibition; P32926; DSG3-coupled beads, scFv-anti-DSG3-GFP binding, flow cytometry; active compounds read low; binding (percent of control), % at 10 µM; 310,000 tested, 0.48% active; AID 588358;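 active means binding more than 3 SD below its plate's average and above zero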;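 further: hits lower antibody fragment binding to DSG3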
HDAC3 inh: blocks human histone deacetylase 3; AID 2718; 320,000 tested, 0.15% active; O15379; inhibition, % at 8.3 µM; recombinant HDAC3, fluorogenic peptide/trypsin coupled, fluorescence; in the data active means inhibition above about 26%, passing the limit was not always enough
T cell modulator: T cell immune modulation candidate; 2C CD8+ T cell-vesicle binding, flow cytometry; active compounds read low; response (vesicle binding), % at 7 µM; 330,000 tested, 0.068% active;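 active means response, share of CD8 T cells binding vesicles, and their 90th percentile fluorescence all below set limits, cut at about 80% in these data, passing the limit was not always enough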;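 further: values below 100% mean blocked vesicle binding to the CD8+ T cells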
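Incubation: binding step 1.5 h, 37 °C, antibody labelling 20 min, ice; system: murine 2C transgenic CD8+ T lymphocytes; technique: cytometric PE anti-B7-1 and Alexa647 anti-CD8 signals after 1% paraformaldehyde fixation; also added: QL9-charged Drosophila Ld/ICAM-1/B7-1 vesicles; control set: naked versus QL9-loaded vesicles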
Arr AP2 block: inhibitors of human beta-arrestin and AP2 interaction | FITC-arrestin peptide / GST-AP2 beads, flow cytometry; AP2 beta2 appendage carries R879A mutation | inhibition, % at 10 µM | 340,000 tested, 0.31% active | AID 504490;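 active means inhibition above a set limit, near 3 SD of compounds lacking own fluorescence, cut at about 54% in these data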
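System: GST-tagged AP2 beta2-adaptin appendage (R879A) on 4 µm glutathione beads / Reagent: FITC-arrestin peptide, 50 nM / Detection: HyperCyt-sampled flow cytometry, FL1 channel, ex 488/em 535 nm / Timing: 12 min plus 1 h, RT / Buffer or medium: PBS plus Tween 20 (0.05%) and BSA (0.1%)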
Each line names hits and unclear results; the compound was inactive in the other large screens; ! = not active in a repeat. In the library only some 1.5% were active in any assay of this set; here they are far more common.

CC1CN(C(=O)c2cccc(S(=O)(=O)N3CCN(c4ccccc4)CC3)c2)CC(C)O1 (stereo not drawn)	none
COc1cc([N+](=O)[O-])ccc1NC(=O)CN1C(=O)NC2(CCCCC2C)C1=O (stereo not drawn)	none (no result: LANA-H2A inh, HDAC3 inh, T cell modulator)
COc1ccc(Cl)cc1NC(=O)NC1CCCCC1	LANA-H2A inh 20.6
O=C(c1ccccc1)N(c1ccccc1)c1nccc2ccccc12	none (no result: LANA-H2A inh, HDAC3 inh, T cell modulator)
COc1cccc(N=Cc2nc(-c3ccccc3)oc2OC(C)=O)c1	HDAC3 inh 59
CC(C)(C)OC(=O)NCCCCCc1cn([C@@H](CO)C(=O)NCCCCCCCCCCC(=O)N2CCN(C(=O)OC(C)(C)C)CC2)nn1	HDAC3 inh 31
CC1CCN(S(=O)(=O)c2ccc(NC(=O)Cc3ccc(S(=O)(=O)N4CCOCC4)s3)cc2)CC1	LANA-H2A inh active
COc1ccccc1OCCSc1nc2ccccc2n1CC(=O)O	none (no result: LANA-H2A inh, HDAC3 inh, T cell modulator, Arr AP2 block)
O=[N+]([O-])c1ccc(S(=O)(=O)CC2CSc3nc4ccccc4n32)cc1 (stereo not drawn)	Pemphigus Ab inh -10
CCN(C(=O)COC(=O)/C=C/c1cccc([N+](=O)[O-])c1)c1c(N)n(Cc2ccccc2)c(=O)[nH]c1=O	none
CCOC(=O)N1CCC2(O)CCCCC2C1c1ccc(F)cc1 (stereo not drawn)	Pemphigus Ab inh 86
Cc1ccc(/C=C/C(=O)O)cc1S(=O)(=O)N(C)CCO	none
NS(=O)(=O)c1ccc(NC(=S)N2CCN(c3ccc(Cl)c(Cl)c3)CC2)cc1	Pemphigus Ab inh 53 (no result: LANA-H2A inh, HDAC3 inh)
Cc1nc2c(o1)C(=O)c1ccccc1C2=Nc1ccccc1	none (no result: LANA-H2A inh, Pemphigus Ab inh, HDAC3 inh, T cell modulator)
COC(=O)COc1cccc2c(=O)n(CC(=O)Nc3ccc4c(c3)OCCO4)ccc12	Pemphigus Ab inh 51
NC(=O)c1ccsc1NC(=O)COC(=O)c1cc(=O)[nH]c2ccccc12	Pemphigus Ab inh 83
O=C(c1cccnc1)N1N=C(C2CC2)CC1(O)C(F)(F)F (stereo not drawn)	LANA-H2A inh 11 (no result: HDAC3 inh)
Cc1nc2c(-c3ccccc3)c[nH]n2c(=O)c1Cc1ccccc1	Pemphigus Ab inh 64.1
CN1C2CCC1CC(OC(=O)C(CO)c1ccccc1)C2 (stereo not drawn)	none
N#Cc1ccc2c(=O)n(-c3ccccc3)sc2c1	Pemphigus Ab inh 68 (no result: LANA-H2A inh, HDAC3 inh, T cell modulator, Arr AP2 block)
N#CCSc1ccccc1NC(=O)CN1C(=O)C2CC=CCC2C1=O (stereo not drawn)	none (no result: LANA-H2A inh, HDAC3 inh, T cell modulator)
CC(C)Oc1ccc(C(=O)Nc2ccc(NC(=O)c3ccco3)c(Cl)c2)cc1	Pemphigus Ab inh 54.1
COc1ccc2c(c1OC)C(=O)N(c1ccc(C)c(C)c1)C2=O	none
CCOc1ccccc1Nc1nnc(SCC(=O)NC2CC2)s1	none
COCCN1C(=O)C(=O)/C(=C(/O)c2cccc(OC)c2)C1c1ccncc1 (stereo not drawn)	none
CC(C)C[C@H](NC(=O)c1nc[nH]c1C(=O)NCC(=O)OC(C)(C)C)C(=O)OCc1ccccc1	none
CCc1c(C)nc(SCC(=O)Nc2nc(-c3ccc(OC)cc3)cs2)[nH]c1=O	T cell modulator 53 (no result: HDAC3 inh)
CC(C)(C)OC(=O)NCCCC[C@H](NC(=O)c1[nH]cnc1C(=O)N[C@@H](Cc1ccccc1)C(=O)OCc1ccccc1)C(=O)OC(C)(C)C	HDAC3 inh 38.3
CCN(CC)CCC(O)(c1ccc2c(c1)OCO2)c1cc(OC)c(OC)c(OC)c1 (stereo not drawn)	none (no result: LANA-H2A inh, Pemphigus Ab inh, HDAC3 inh, T cell modulator)
Cc1cccc(C(=O)Nc2ccc(C(=O)N/N=C/c3ccc(C)o3)cc2)c1	none
C/C(=N\NC(=O)c1nnn(-c2nonc2N)c1CSc1ccc(C)cc1)c1cccnc1	none (no result: LANA-H2A inh, HDAC3 inh, T cell modulator, Arr AP2 block)
Cc1ccccc1CC1(CO)CCCN(C(=O)CCCN2CCCCC2=O)C1 (stereo not drawn)	LANA-H2A inh 83
Cc1ccc(-n2ncc(C#N)c2N)cc1	none (no result: Pemphigus Ab inh)
Cn1c(=O)c(C(=O)NCCO)c(O)c2ccccc21	LANA-H2A inh 9.6 (no result: Pemphigus Ab inh)
COc1ccc(/C=C2\C(=O)NCC(=O)N2C)cc1	LANA-H2A inh 14
Cc1ccc(C)c(NC(=O)Cc2nc(CNCC(C)C)cs2)c1	none
Cc1ccc(/C=C/c2nnc(-c3cccs3)o2)cc1	Pemphigus Ab inh 70
CCCn1c(SCC(=O)NC2CCCCC2)nnc1-c1ccco1	none (no result: Pemphigus Ab inh)
O=c1[nH]c2cc3c(cc2cc1CN(CC1CCCO1)S(=O)(=O)c1ccc(Cl)cc1)OCCO3 (stereo not drawn)	none
Fc1ccc(C2=CC(c3cccs3)n3nnnc3N2)cc1 (stereo not drawn)	none
CC(C)(C)C(=O)N1CCCC1C(=O)O (stereo not drawn)	LANA-H2A inh 28
COc1ccccc1C(=O)COC(=O)/C(=C/c1ccccc1)NC(C)=O	none
CC(C)C[C@H](NC(=O)c1nc[nH]c1C(=O)N[C@@H](CCCCNC(=O)OC(C)(C)C)C(=O)OC(C)(C)C)C(=O)OC(C)(C)C	none
Cn1cccc1/C=N/n1c(-c2ccc(C(C)(C)C)cc2)n[nH]c1=S	HDAC3 inh 29
NC(=O)C1CCN(c2nc(-c3ccc(Br)cc3)cs2)CC1	Pemphigus Ab inh 58 (no result: LANA-H2A inh, HDAC3 inh)
COC(=O)CNc1nc(Cl)nc(Nc2ccc(Cl)cc2)n1	Pemphigus Ab inh 75.5
O=C(COC(=O)CCN=C1NS(=O)(=O)c2ccccc21)NNC(=O)c1ccc(Cl)cc1	none
O=C(CN1CCN(S(=O)(=O)N2CCCCC2)CC1)Nc1ccc(Cl)c(Cl)c1	LANA-H2A inh 44.9
CCOC(=O)C1(Cc2ccccc2)CCN(Cc2cccn2-c2nccs2)CC1	LANA-H2A inh 14
COc1ccc(C(=O)NC(CCSC)C(=O)N2CCCCCC2)cc1 (stereo not drawn)	LANA-H2A inh 31
COc1ccc2c(c1OC)C(=O)N(c1ccc(C)cc1)C2=O	LANA-H2A inh 15.9
COc1ccc(-c2nc(CCl)cs2)cc1	none
CN(C)S(=O)(=O)c1cccc(N=C2NN=C(c3ccccc3)CS2)c1	LANA-H2A inh 44 (no result: Pemphigus Ab inh, Arr AP2 block)
COc1ccc(NC(=O)CN(C)C(=O)c2ccc(OCc3ccccc3)c(OC)c2)cc1	none
CCC(=O)c1ccc(OC(=O)c2cccs2)cc1	HDAC3 inh 62 (no result: Pemphigus Ab inh)
COc1[nH]c(/N=C/c2ccccc2)c(C#N)c1C#N	LANA-H2A inh 44.0 (no result: Pemphigus Ab inh)
CNC[C@H]1Oc2ccc(NC(=O)Cc3cn(C)c4ccccc34)cc2CC(=O)N([C@@H](C)CO)C[C@H]1C	LANA-H2A inh 16
O=C(Nc1nc2c(Cl)cccc2s1)C1CC1	none
CC(C(=O)Nc1nnc(C2CC2)s1)N1C(=O)C2CC=CCC2C1=O (stereo not drawn)	LANA-H2A inh 12.9
COC(=O)c1ccc(C(=O)OC)c(NC(=O)COC(=O)C2CC2C)c1 (stereo not drawn)	LANA-H2A inh 21
Cc1ccccc1NC(=O)CSc1nnc(Cc2ccccc2)c(=O)n1N	none
Cc1cccc(NC(=O)CSc2nnc(C3CC3)n2CC2CCCO2)c1C (stereo not drawn)	none
COc1cc(OC)c(/C=N/NC(=O)c2ccncc2)c(OC)c1	none
COc1ccc(-c2cc(C(F)F)n3ncc(C(=O)N4CCN(C)CC4)c3n2)cc1	none
O=C(C1=NN(c2ccccc2)C(=O)CC1)N1CCc2ccccc2C1	none (no result: Pemphigus Ab inh)
O=C1C(=Cc2ccc(Br)o2)C(=O)c2ccccc21	Pemphigus Ab inh 94.2
Cn1ncc([N+](=O)[O-])c1C(=O)Nc1ccccc1Cl	LANA-H2A inh 13
